The text below walks through data of ChEMBL document CHEMBL2203278, “N-Phenyl-4-hydroxy-2-quinolone-3-carboxamides as selective inhibitors of mutant H1047R phosphoinositide-3-kinase (PI3Kα)” (Bioorg Med Chem, 2012).

Each structure is given as a SMILES string.

Assay [1] relates to HCT-116. The assay can be described thus: Growth inhibition of human HCT116 cells by MTT assay. Type of assay: functional, cell-based. In a few lines:
(§1)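 Growth of parental (WT) and H1047R-mutant HCT116 cells was measured by MTT assay, with absorbance read at 570 nm.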

Assay [2] concerns the target Phosphatidylinositol 4,5-bisphosphate 3-kinase catalytic subunit alpha isoform (Homo sapiens) (UniProt P42336). The assay can be described thus: Inhibition of PI3Kalpha in human HCT116 cells assessed as inhibition of Akt phosphorylation at S473 residue relative to DMSO. The format is cell-based. As to conditions: HCT-116. In outline: (§2)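 AKT activation was read as pAKT on immunoblots of lysates from compound-treated HCT116-WT and HCT116-MUT cells, tested at a single concentration. Lysate protein was measured by the […]. Blots were blocked in 5% milk/TBST, probed with primary antibody (1:1000) and HRP secondary (1:1000), and developed by ECL. Band areas were quantified relative to DMSO.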

For assay [3] the target is unchanged. The assay can be described thus: Inhibition of PI3Kalpha in human HCT116 cells assessed as increase in PARP cleavage relative to LY294002. The format is cell-based. As to conditions: HCT-116. In a few lines:
(§3)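 Apoptosis was assessed in HCT116-WT and HCT116-MUT cells, each treated with compound at a single concentration, by immunoblot for the 88 kDa cleaved PARP product. Blots were blocked in 5% milk/TBST, probed with primary antibody (1:1000) and peroxidase secondary (1:1000), and developed by ECL. Band areas were quantified by densitometry relative to LY294002.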

In assay [4] the test system is Phosphatidylinositol 4,5-bisphosphate 3-kinase catalytic subunit alpha isoform (Homo sapiens), P42336 [H1047R]. The assay can be described thus: Inhibition of PI3Kalpha H1047R mutant in human HCT116 cells assessed as increase in PARP cleavage relative to LY294002. Type of assay: cell-based. As to conditions: HCT-116. In a few lines: as §3
The test system is the same in assay [5]. The assay can be described thus: Inhibition of PI3Kalpha H1047R mutant in human HCT116 cells assessed as inhibition of Akt phosphorylation at S473 residue relative to DMSO. The settings on record: HCT-116. Type of assay: cell-based. In outline:
as §2

For assay [6] the test system is unchanged. The assay can be described thus: Inhibition of PI3Kalpha H1047R mutant in human HCT116 cells relative to LY294002. As to conditions: HCT-116. The format is cell-based. In a few lines:
(§4)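 PI3K kinase activity was assayed in lysates of compound-treated HCT116-WT and HCT116-MUT cells, using a single compound concentration. Cells were washed with PBS, lysed, and the supernatants were collected by centrifugation for 15 min. Resulting band areas were quantified densitometrically relative to LY294002.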

For assay [7], the system named is HCT-116. The assay can be described thus: Growth inhibition of human HCT116 cells expressing PI3Kalpha H1047R mutant by MTT assay. The format is functional, cell-based. In a few lines:
as §1
Background: Tetrazolium assays rely on reduction of a dye to a coloured formazan, in cell work by metabolically active cells.

For assay [8], the system named is HCT-116. The assay can be described thus: Selectivity index, ratio of IC50 for human HCT116 cell to IC50 for PI3Kalpha H1047R mutant expressing human HCT116 cell. The format is functional.
In assay [9] the target is Phosphatidylinositol 4,5-bisphosphate 3-kinase catalytic subunit alpha isoform (Homo sapiens) (UniProt P42336). The assay can be described thus: Inhibition of PI3Kalpha in human HCT116 cells relative to LY294002. The format is cell-based. As to conditions: HCT-116. In a few lines:
as §4

Chain of Phosphatidylinositol 4,5-bisphosphate 3-kinase catalytic subunit alpha isoform (Homo sapiens) (P42336 whole entry, canonical isoform): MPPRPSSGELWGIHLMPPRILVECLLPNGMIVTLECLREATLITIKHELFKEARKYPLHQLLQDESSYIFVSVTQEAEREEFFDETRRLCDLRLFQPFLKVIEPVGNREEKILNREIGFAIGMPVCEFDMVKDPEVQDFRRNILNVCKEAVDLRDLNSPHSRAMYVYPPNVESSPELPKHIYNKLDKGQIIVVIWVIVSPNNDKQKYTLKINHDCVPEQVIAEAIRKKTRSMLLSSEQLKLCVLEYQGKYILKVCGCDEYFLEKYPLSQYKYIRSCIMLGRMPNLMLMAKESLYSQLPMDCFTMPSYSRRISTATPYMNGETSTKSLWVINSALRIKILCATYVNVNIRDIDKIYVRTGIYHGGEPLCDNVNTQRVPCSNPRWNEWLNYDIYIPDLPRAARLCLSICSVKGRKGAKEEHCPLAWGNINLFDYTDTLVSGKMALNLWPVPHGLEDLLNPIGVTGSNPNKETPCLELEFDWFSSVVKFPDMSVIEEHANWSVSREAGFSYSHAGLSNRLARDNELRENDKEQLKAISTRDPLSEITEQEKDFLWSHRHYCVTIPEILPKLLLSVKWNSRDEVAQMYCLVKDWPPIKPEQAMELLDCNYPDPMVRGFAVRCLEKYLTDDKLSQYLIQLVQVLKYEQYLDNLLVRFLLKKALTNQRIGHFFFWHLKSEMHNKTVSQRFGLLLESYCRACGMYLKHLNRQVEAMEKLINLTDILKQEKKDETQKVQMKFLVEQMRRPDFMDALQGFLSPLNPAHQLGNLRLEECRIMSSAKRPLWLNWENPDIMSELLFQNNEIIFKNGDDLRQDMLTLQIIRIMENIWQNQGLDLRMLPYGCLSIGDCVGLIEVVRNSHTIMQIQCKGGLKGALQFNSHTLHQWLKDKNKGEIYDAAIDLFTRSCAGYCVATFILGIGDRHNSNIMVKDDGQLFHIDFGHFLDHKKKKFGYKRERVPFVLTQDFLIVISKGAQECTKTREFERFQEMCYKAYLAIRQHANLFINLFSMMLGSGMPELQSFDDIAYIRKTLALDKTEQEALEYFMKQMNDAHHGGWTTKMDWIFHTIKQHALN
Chain of Phosphatidylinositol 4,5-bisphosphate 3-kinase catalytic subunit alpha isoform (Homo sapiens), P42336 [H1047R] (P42336 whole entry H1047R, canonical isoform): as the sequence (P42336 whole entry, canonical isoform) above, with H1047R counted along it

For `COc1ccc(NC(=O)c2c(O)c3cc(OC)ccc3[nH]c2=O)cc1`, the IC50 (usually the point on the concentration scale where inhibition reaches its midpoint) came out at 64 µM with HCT-116 [1] and 6.3 µM with HCT-116 [7]. The fold change (FC) in assay [2] was found to be 1.66; in [3], 0.01; in [4] it was 3.9; in assay [5], 0.44; in assay [6] it was 0.64; in assay [9], 0.82. Moreover, the “Ratio IC50” value in the assay on HCT-116 [8] is 10.

`O=C(NCc1ccccc1)c1cnc2ccccc2c1`: the IC50 in the assay on HCT-116 [1] turned out to be 65 µM; with HCT-116 [7], 120 µM. Also, the fold change (FC) in assay [2] worked out at 1.59; in assay [3], 0.81; in [4], 0.06; in [5], 0.3; in [6] it was 0.87; in [9], 0.7.

On to `Cn1c(=O)c(C(=O)Nc2ccccc2)c(O)c2ccccc21`, for which the IC50 in the assay on HCT-116 [1] turned out to be 110 µM; in the assay on HCT-116 [7], 100 µM.

As to `O=c1cc(N2CCOCC2)oc2c(-c3ccccc3)cccc12`, the fold change (FC) is 0.01 in assay [2] and 0.41 in assay [5].

For the molecule `O=C(NCc1ccccc1)c1cnc2ccccc2c1O`, the IC50 worked out at 24 µM in the assay with HCT-116 [1] and 19 µM in the assay on HCT-116 [7]. In addition, the fold change (FC) in assay [2] was 1; in assay [3], 0.71; in assay [4], 0.2; in assay [5], 0.2; in [6], 0.88; in assay [9] it was 0.56.

Regarding `O=C(Nc1ccccc1F)c1c(O)c2cccc(F)c2[nH]c1=O`, the IC50 stood at 22 µM with HCT-116 [1] and 3.6 µM with HCT-116 [7]. The fold change (FC) in assay [2] was determined as 1.6; in assay [3], 0.88; in assay [4], 5.05; in assay [5], 1.23; in [6] it was 0.75; in assay [9] it was 0.69. For the same molecule, the “Ratio IC50” value in the assay with HCT-116 [8] is 6.

With `Cc1ccc(NC(=O)c2c(O)c3cc(C)ccc3[nH]c2=O)cc1`, the IC50 in the assay with HCT-116 [1] came to 27 µM; in the assay on HCT-116 [7], 5.6 µM. Besides, the fold change (FC) in [2] was 1.66; in assay [3] it was 1; in [4] it was 1.14; in assay [5], 0.41; in assay [6], 0.79; in [9] it was 0.75. Further, in the assay on HCT-116 [8], the “Ratio IC50” value is 4.8.

Consider `O=C(Nc1cccc(F)c1)c1c(O)c2ccc(F)cc2[nH]c1=O`, for which the IC50 in the assay on HCT-116 [1] worked out at 6.5 µM; with HCT-116 [7], 0.28 µM. The fold change (FC) stood at 1.01 in assay [2]; 0.4 in [3]; 1.35 in assay [4]; 0.51 in assay [5]; 0.9 in assay [6]; 0.75 in assay [9]. For the same molecule, the “Ratio IC50” value in the assay with HCT-116 [8] was 23.

As to `O=C(Nc1ccccc1)c1c(O)nc2ccccc2c1O`, the IC50 with HCT-116 [1] is 9.4 µM; in the assay with HCT-116 [7] it was 2.5 µM. In addition, the fold change (FC) amounted to 0.11 in [2]; 0.01 in assay [3]; 4.99 in assay [4]; 0.4 in [5]; 0.71 in assay [6]; 0.89 in [9]. In addition, the “Ratio IC50” value with HCT-116 [8] is reported as 3.8.

Take `O=C(NCc1ccccc1)c1cc2ccccc2[nH]c1=O`: the IC50 in the assay with HCT-116 [1] amounted to 420 µM; in the assay with HCT-116 [7] it was 330 µM. In addition, the fold change (FC) was 0.09 in [2]; 0.92 in assay [3]; 0.05 in assay [4]; 0.13 in assay [5]; 0.8 in assay [6]; 0.14 in assay [9].

Consider `O=C(Nc1ccc(F)cc1)c1c(O)c2cc(F)ccc2[nH]c1=O`, for which the IC50 was determined as 15 µM with HCT-116 [1] and 6.9 µM in the assay with HCT-116 [7]. Further, the fold change (FC) in assay [2] was 0.95; in [3] it was 1.01; in [4], 1.37; in [5], 0.86; in assay [6], 0.59; in assay [9] it was 0.65. In addition, the “Ratio IC50” value with HCT-116 [8] was determined as 2.2.
